Columns and labels:
[1] = tested on: L1210; assay: Inhibition of murine L1210 cell line tissue culture growth; type: functional, cell-based; settings: Mus musculus
In short: (§1)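 Murine L1210 leukemia cells seeded at 1000 cells/well in RPMI-1640 containing 5% fetal calf serum and 0.5% DMSO, exposed to nine 2-fold serial dilutions for 3 days. Growth was read by MTT (4 h), with formazan dissolved in DMSO and measured spectrophotometrically. IC50 comes from semilog concentration plots of the mean of four assessments per dilution versus control growth.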

[2] = tested on: GC3/MTK-; assay: Inhibition of GC3/M TK- (human adenocarcinoma) cell growth in vitro.; type: functional, cell-based
In short: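 Thymidine kinase-deficient human adenocarcinoma GC3/M TK- cells seeded at 10 000 cells/well in RPMI-1640 with 10% fetal calf serum and 0.5% DMSO. Compound given as nine 2-fold serial dilutions over a 5 day incubation, then 4 h MTT and spectrophotometric formazan read after DMSO dissolution. IC50 from semilog plots of the mean of four growth assessments relative to control cultures.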

[3] = target: Thymidylate synthase (Escherichia coli) (UniProt C3SWJ7)
Chain of Thymidylate synthase (Escherichia coli) (C3SWJ7 1-264): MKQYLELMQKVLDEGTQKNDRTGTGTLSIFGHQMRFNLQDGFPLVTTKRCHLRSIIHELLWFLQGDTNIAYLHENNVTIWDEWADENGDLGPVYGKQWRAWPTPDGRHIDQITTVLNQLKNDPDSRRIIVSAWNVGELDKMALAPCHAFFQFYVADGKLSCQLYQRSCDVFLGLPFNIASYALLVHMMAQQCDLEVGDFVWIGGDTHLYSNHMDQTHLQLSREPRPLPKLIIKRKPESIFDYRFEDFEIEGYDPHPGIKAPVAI

[4] = tested on: CCRF-CEM; assay: (§2) Inhibition of CCRF-CEM (human leukemia) cell growth in vitro.; type: functional, cell-based
In short: (§3)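 MTT colorimetric growth assay (modified Mosmann) in CCRF-CEM human leukemia cells seeded at 10 000 cells/well in RPMI-1640 with 5% fetal calf serum and 0.5% DMSO. Nine 2-fold serial dilutions of compound, 5 day incubation, then 4 h MTT and formazan dissolved in DMSO for spectrophotometric reading. IC50 taken from semilog plots of the mean of four growth assessments per dilution relative to control cultures.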

[5] = target: Thymidylate synthase (Homo sapiens) (UniProt P04818)
Chain of Thymidylate synthase (Homo sapiens) (P04818 2-313 limits assumed): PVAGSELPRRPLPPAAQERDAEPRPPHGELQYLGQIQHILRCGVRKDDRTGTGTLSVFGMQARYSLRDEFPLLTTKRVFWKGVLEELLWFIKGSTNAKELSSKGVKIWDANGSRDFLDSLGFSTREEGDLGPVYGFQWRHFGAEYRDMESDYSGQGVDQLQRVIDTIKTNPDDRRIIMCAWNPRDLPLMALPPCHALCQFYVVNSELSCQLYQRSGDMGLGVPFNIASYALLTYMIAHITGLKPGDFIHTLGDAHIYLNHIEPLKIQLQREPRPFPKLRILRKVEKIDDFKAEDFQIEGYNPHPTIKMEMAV

[6] = target: Thymidylate synthase (Escherichia coli) (UniProt C3SWJ7); remark: listed apart in the source
[7] = target: Thymidylate synthase (Homo sapiens) (UniProt P04818); remark: listed apart in the source
[8] = tested on: CCRF-CEM; assay: as §2; type: functional; parameters: concentration or dose not given beside the values; in short: as §3
[9] = tested on: CCRF-CEM; assay: Activity for growth inhibition in tissue culture of human leukemias (CCRF-CEM). value in parenthesis indicates % inhibition; type: functional, cell-based
[10] = tested on: L1210; assay: Inhibition of L1210 (murine leukemia) cell growth in vitro.; type: functional, Mus musculus; parameters: concentration or dose not given beside the values; in short: as §1
[11] = tested on: GC3/MTK-; assay: Inhibitory activity of compound against growth of thymidine kinase-deficient human adenocarcinoma cell line (GC3/M TK-) in tissue culture; type: functional; parameters: concentration or dose not given beside the values
In short: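 MTT colorimetric growth assay in the thymidine kinase-deficient human adenocarcinoma line. Seeded at 10 000 cells/well in RPMI-1640 with 10% fetal calf serum and 0.5% DMSO. Nine 2-fold serial dilutions of compound, 5 day incubation, then 4 h MTT. Formazan dissolved in DMSO and read spectrophotometrically. IC50 taken from semilog plots of the mean of four growth assessments per dilution, relative to control cultures.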

[12] = tested on: CCRF-CEM; assay: Activity for growth inhibition in tissue culture of human leukemias (CCRF-CEM); type: functional, cell-based; in short: as §3
[13] = tested on: GC3/MTK-; assay: Activity for growth inhibition in tissue culture of thymidine kinase-deficient human adenocarcinoma cell line (GC3/M TK-)value in parenthesis indicates % inhibition; type: functional, cell-based
[14] = tested on: CCRF-CEM; assay: Activity for growth inhibition in tissue culture of human leukemias (CCRF-CEM). value in parenthesis indicates % inhibition.; type: functional, cell-based

Compound | IC50 [1] | IC50 [2] | Kis [3] | IC50 [4] | Kii [5] | Kii [6] | Kis [7] | Inhibition [8] | IC50 [9] | Inhibition [10] | Inhibition [11] | IC50 [12] | IC50 [13] | IC50 [14]
CCN(Cc1ccc2nc(C)nc(O)c2c1)c1ccc(S(=O)(=O)c2ccccc2)cc1 | 0.66 µM | 2.6 µM | 0.077 µM | 2.7 µM | 0.13 µM | 0.24 µM | 0.034 µM |  |  |  |  |  |  | 
C#CCN(Cc1ccc2nc(C)nc(O)c2c1)c1cccc(C(C)O)c1 (stereo not given) | > 49 µM | 49 µM | 2.4 µM |  | 3.6 µM | 8.3 µM | 1.7 µM | 33% | > 49 µM | 35% |  |  |  | 
C#CCN(Cc1ccc2nc(C)nc(O)c2c1)c1ccc(S(=O)(=O)NCC(=O)O)c(C(F)(F)F)c1 | > 75 µM | > 77 µM | 0.0059 µM |  | 0.019 µM | 0.015 µM | 0.0096 µM |  | > 77 µM |  | 28% |  |  | 
C#CCN(Cc1ccc2nc(C)nc(O)c2c1)c1ccc(S(=O)(=O)c2ccccc2)cc1 | 0.86 µM | 1.76 µM |  | 1.44 µM |  |  |  |  |  |  |  |  |  | 
C#CCN(Cc1ccc2nc(C)nc(O)c2c1)c1ccc(C(=O)NC(CCC(=O)O)C(=O)O)cc1 (stereo not given) | 0.045 µM | 0.048 µM | 0.0048 µM |  | 0.0071 µM |  | 0.0085 µM |  |  |  |  | 0.029 µM |  | 
C#CCN(Cc1ccc2nc(C)nc(O)c2c1)c1ccc(S(N)(=O)=O)cc1 | 20 µM | > 26 µM | 0.1 µM | > 26 µM | 0.084 µM | 0.41 µM | 0.064 µM |  |  |  |  |  |  | 
C#CCN(Cc1ccc2nc(C)nc(O)c2c1)c1ccc(C#N)c(C(F)(F)F)c1 | > 2.8 µM |  | 0.015 µM |  | 0.14 µM | 0.047 µM | 0.081 µM |  |  | >15% |  |  |  | 
C#CCN(Cc1ccc2nc(C)nc(O)c2c1)c1ccc([N+](=O)[O-])cc1 | 4.7 µM | > 4.8 µM | 0.068 µM | > 4.8 µM | 0.098 µM | 0.17 µM | 0.056 µM | 8% |  |  |  |  |  | 
C#CCN(Cc1ccc2nc(C)nc(O)c2c1)c1ccc([N+](=O)[O-])c(C(F)(F)F)c1 | 5 µM |  | 0.038 µM | 10.5 µM | 0.15 µM | 0.073 µM | 0.074 µM |  |  |  |  |  |  | 
C#CCN(Cc1ccc2nc(C)nc(S)c2c1)c1cccc(C(F)(F)F)c1 | > 5.6 µM |  | 0.18 µM | > 5.6 µM | 2.3 µM | 0.36 µM | 1.3 µM | 30% |  |  |  |  | > 5.6 µM | 
C#CCN(Cc1ccc2nc(C)nc(O)c2c1)c1ccc(C#N)cc1 | > 5 µM | > 5 µM | 0.15 µM |  | 0.17 µM | 0.33 µM | 0.076 µM | 10% |  | 35% |  | > 5 µM |  | 
C#CCN(Cc1ccc2nc(C)nc(O)c2c1)c1cccc(CO)c1 | 48 µM | > 54 µM | 1.7 µM |  | 1.2 µM | 5.1 µM | 0.62 µM | 30% |  |  | 22% |  |  | > 54 µM
C#CCN(Cc1ccc2[nH]c(N)nc(=O)c2c1)c1ccc(C(=O)NC(CCC(=O)O)C(=O)O)cc1 (stereo not given) | 1.57 µM | 2.13 µM |  |  |  |  |  |  |  |  |  |  |  | 
C#CCN(Cc1ccc2nc(C)nc(O)c2c1)c1ccc([S+]([O-])c2ccccc2)cc1 (stereo not given) | 1.7 µM | 3.9 µM | 0.16 µM | 4.5 µM | 0.11 µM | 0.55 µM | 0.061 µM |  |  |  |  |  |  | 

From ChEMBL document CHEMBL1129494, “Structure-based design of lipophilic quinazoline inhibitors of thymidylate synthase” (J Med Chem, 1996)
